From ChEMBL document CHEMBL3124866, “Small molecular antibacterial peptoid mimics: the simpler the better!” (J Med Chem, 2014)
In brackets after ≈: the same amount, converted by molar mass.

Assays:
[1] = system: Klebsiella pneumoniae; assay: Antibacterial activity against beta-lactam-resistant Klebsiella pneumoniae ATCC 700603 after 24 hrs by broth microdilution assay; format: functional
Method in brief: (§1)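 MIC by broth microdilution. Cultures were grown 6 h to ~10^9 cfu/mL, then diluted to 10^5 cfu/mL. Media: yeast-dextrose broth for MRSA, BHI for VRE, and beef extract/peptone nutrient broth for K. pneumoniae. Compounds were serially diluted in water, 50 µL added to 150 µL cells, and incubated 24 h at 37 °C. OD600 triplicates were sigmoid-fitted; MIC is the point where OD equals the no-bacteria control. Mean ± SEM of ≥2 experiments.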

[2] = system: Enterococcus faecium; assay: Antibacterial activity against drug-sensitive Enterococcus faecium ATCC 19634 after 24 hrs by broth microdilution assay; format: functional
Method in brief: (§2)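 Bacteria grown 6 h to ~10^9 cfu/mL and diluted to 10^5 cfu/mL in nutrient media. Growth media were LB (E. coli), yeast-dextrose broth (S. aureus, P. aeruginosa) and BHI (E. faecium). Compound was serially diluted in water and added 1:3 to bacteria, then incubated 37 °C for 24 h with OD600 read-out. Triplicate ODs were sigmoid-fitted; MIC was taken where OD matched the no-bacteria control. At least two independent experiments.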

[3] = system: Staphylococcus aureus; assay: Antibacterial activity against drug-sensitive Staphylococcus aureus MTCC 737 after 24 hrs by broth microdilution assay; format: functional; method in brief: as §2
[4] = system: Pseudomonas aeruginosa; assay: Antibacterial activity against drug-sensitive Pseudomonas aeruginosa ATCC 4676 after 24 hrs by broth microdilution assay; format: functional; method in brief: as §2
[5] = system: Enterococcus faecium; assay: Antibacterial activity against vancomycin-resistant Enterococcus faecium ATCC 51559 after 24 hrs by broth microdilution assay; format: functional; method in brief: as §1
[6] = system: Staphylococcus aureus; assay: Antibacterial activity against methicillin-resistant Staphylococcus aureus ATCC 33591 after 24 hrs by broth microdilution assay; format: functional; method in brief: as §1
[7] = system: Escherichia coli; assay: Antibacterial activity against drug-sensitive Escherichia coli MTCC 443 after 24 hrs by broth microdilution assay; format: functional; method in brief: as §2
[8] = Hemolytic activity in human erythrocytes after 1 hr by spectrophotometric analysis; format: ADME, cell-based, Erythrocyte
Method in brief: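 Heparinized fresh human erythrocytes at 5 vol% in PBS pH 7.4 were mixed 3:1 with serially diluted compound and held 1 h at 37 °C. Plates were centrifuged and supernatant A540 read. Hemolysis was scaled between an untreated control and a Triton X-100 (100% lysis) control. HC50 is the mean of at least two independent triplicate experiments.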

[9] = Retention time of the compound by HPLC analysis; format: physicochemical
[10] = system: Escherichia coli; assay: Ratio of MSI-78 MIC to compound MIC for Escherichia coli; format: functional

| Compound | MIC ([1]; ATCC 700603, 24 h) [µg/mL] | MIC ([2]; ATCC 19634, 24 h) [µg/mL] | MIC ([3]; MTCC 737, 24 h) [µg/mL] | MIC ([4]; ATCC 4676, 24 h) [µg/mL] | MIC ([5]; ATCC 51559, 24 h) [µg/mL] | MIC ([6]; ATCC 33591, 24 h) [µg/mL] | MIC ([7]; MTCC 443, 24 h) [µg/mL] | HC50 at 1 h [8] [µg/mL] | Retention_time [9] [min] | MIC [1] [µg/mL] | MIC [2] [µg/mL] | MIC [3] [µg/mL] | MIC [4] [µg/mL] | MIC [5] [µg/mL] | MIC [6] [µg/mL] | MIC [7] [µg/mL] | Ratio [10] |
| --- | --- | --- | --- | --- | --- | --- | --- | --- | --- | --- | --- | --- | --- | --- | --- | --- | --- |
| CCCCN(Cc1c2ccccc2c(Cl)c2ccccc12)C(=O)[C@@H](N)CCCCN.O=C(O)C(F)(F)F.O=C(O)C(F)(F)F | 17 | 4.5 | 5.3 | 1.9 | 5.3 | 6.3 | 4.8 | 91 | 12.4 |  |  |  |  |  |  |  |  |
| CN[C@H](CC(C)C)C(=O)N[C@H]1C(=O)N[C@@H](CC(N)=O)C(=O)N[C@H]2C(=O)N[C@H]3C(=O)N[C@H](C(=O)N[C@H](C(=O)O)c4cc(O)cc(O)c4-c4cc3ccc4O)[C@H](O)c3ccc(c(Cl)c3)Oc3cc2cc(c3O[C@@H]2O[C@H](CO)[C@@H](O)[C@H](O)[C@H]2O[C@H]2C[C@](C)(N)[C@H](O)[C@H](C)O2)Oc2ccc(cc2Cl)[C@H]1O [VANCOMYCIN] |  | 0.87 (≈ 0.6 µM) | 0.9 (≈ 0.621 µM) |  | > 100 | 0.9 (≈ 0.621 µM) |  |  |  |  |  |  |  |  |  |  |  |
| CCCCCCN(Cc1ccccc1)C(=O)[C@@H](N)CCCCN.O=C(O)C(F)(F)F.O=C(O)C(F)(F)F | > 100 | > 100 | > 100 | > 100 |  | > 100 | > 100 | > 1000 | 10.6 |  |  |  |  |  |  |  |  |
| CCCCCCCCCCCCCCN(Cc1ccccc1)C(=O)[C@@H](N)CCCCN.O=C(O)C(F)(F)F.O=C(O)C(F)(F)F | 4 | 2 | 3.1 | 2.8 | 2.5 | 2.5 | 3.1 | 50 | 15.8 |  |  |  |  |  |  |  |  |
| CCCCCCCCN(Cc1ccccc1)C(=O)[C@@H](N)CCCCN.O=C(O)C(F)(F)F.O=C(O)C(F)(F)F | > 100 | 60 | 46 | 60 | > 100 | > 100 | 51 | 325 | 12.1 |  |  |  |  |  |  |  |  |
| CCCCN(Cc1cccc2ccccc12)C(=O)[C@@H](N)CCCCN.O=C(O)C(F)(F)F.O=C(O)C(F)(F)F | > 100 | > 100 | > 100 | > 100 | > 100 | > 100 | > 100 | > 1000 | 10.8 |  |  |  |  |  |  |  |  |
| COLISTIN |  |  |  |  |  |  |  |  |  | 1.2 | > 100 | 20 | 0.4 | > 100 | 54 | 0.4 |  |
| CCCCCCCCCCN(Cc1cccc2ccccc12)C(=O)[C@@H](N)CCCCN.O=C(O)C(F)(F)F.O=C(O)C(F)(F)F | 5.8 | 3.5 | 2.5 | 3 | 1.6 | 2.6 | 4 | 54 | 14.2 |  |  |  |  |  |  |  |  |
| CCCCCCCCN(Cc1c2ccccc2c(Cl)c2ccccc12)C(=O)[C@@H](N)CCCCN.O=C(O)C(F)(F)F.O=C(O)C(F)(F)F | 4.3 | 2.5 | 2.2 | 3.8 | 3 | 2.3 | 2.9 | 64 | 14.6 |  |  |  |  |  |  |  | 5 |
| CCCCCCCCCCN(Cc1c2ccccc2c(Cl)c2ccccc12)C(=O)[C@@H](N)CCCCN.O=C(O)C(F)(F)F.O=C(O)C(F)(F)F | 7.6 | 4.9 | 7.1 | 11 | 5.6 | 4.6 | 26 | 71 | 15.6 |  |  |  |  |  |  |  |  |
| CCCCCCCCN(Cc1cccc2ccccc12)C(=O)[C@@H](N)CCCCN.O=C(O)C(F)(F)F.O=C(O)C(F)(F)F | 13 | 5.5 | 6.3 | 5.4 | 7 | 4.4 | 5 | 60 | 12.9 |  |  |  |  |  |  |  |  |
| CCCCN(Cc1ccccc1)C(=O)[C@@H](N)CCCCN.O=C(O)C(F)(F)F.O=C(O)C(F)(F)F | > 100 | > 100 | > 100 | > 100 |  | > 100 | > 100 | > 1000 | 9.4 |  |  |  |  |  |  |  |  |
| CCCCCCCCCCCCN(Cc1ccccc1)C(=O)[C@@H](N)CCCCN.O=C(O)C(F)(F)F.O=C(O)C(F)(F)F |  | 2.6 | 2.7 | 4 | 3.3 | 2.9 | 5 | 45 | 14.5 |  |  |  |  |  |  |  |  |
| CCN(Cc1c2ccccc2c(Cl)c2ccccc12)C(=O)[C@@H](N)CCCCN.O=C(O)C(F)(F)F.O=C(O)C(F)(F)F | 31 | 13.6 | 11 | 4 | 7.2 | 21 | 25 | 118 | 11.8 |  |  |  |  |  |  |  |  |
| CCCCCCCCCCN(Cc1ccccc1)C(=O)[C@@H](N)CCCCN.O=C(O)C(F)(F)F.O=C(O)C(F)(F)F | 31 | 6.5 | 5.7 | 4 | 5.8 | 15.7 | 6.5 | 95 | 13.4 |  |  |  |  |  |  |  |  |
| CCCCCCCCCCCCN(Cc1cccc2ccccc12)C(=O)[C@@H](N)CCCCN.O=C(O)C(F)(F)F.O=C(O)C(F)(F)F | 4 | 1.6 | 3 | 3.2 | 3.4 | 2.7 | 3.1 | 56 | 15.1 |  |  |  |  |  |  |  |  |
